We go through one compound from ChEMBL document CHEMBL1154414, “In vitro and in vivo activities of T-705 against arenavirus and bunyavirus infections” (Antimicrob Agents Chemother, 2007).

The species named for data set [1] is Mus musculus. As to conditions: in vivo, po.
Data set [2] can be described thus: Cytotoxicity against african green monkey Vero cells after 7 to 8 days by neutral-red dye uptake assay. Type of data set: cell-based. The note with it: chlorocebus sabaeus. The gist of the method: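 Subconfluent (50-70%) Vero cells received half-log drug dilutions without virus and were held at 37°C, 5% CO2 for 7-8 days. Cells were stained with 0.034% neutral red for 2 h, and the dye was extracted 30 min in ethanol with Sorenson's citrate buffer. Absorbance was read at 540 nm as % of untreated controls. CC50 was derived by regression.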

Data set [3] can be described thus: Cytotoxicity against african green monkey Vero 76 cells assessed as cell viability after 3 to 5 days. The note with it: chlorocebus sabaeus. Type of data set: cell-based.
Data set [4] is described as follows: Metabolic stability in po dosed mouse assessed as drug remaining after 6 hrs. Type of data set: ADME, organism-based. As to conditions: in vivo, read-out: Stability.
A short description of data set [5]: Selectivity index, ratio of CC50 for african green monkey Vero 76 cells to EC50 for Sandfly fever Naples virus. The note with it: read-out: Ratio CC50/EC50. Type of data set: toxicity, cell-based.
Data set [6] in a line: Selectivity index, ratio of CC50 for african green monkey Vero 76 cells to EC50 for La Crosse virus. Type of data set: toxicity, cell-based. The note with it: read-out: Ratio CC50/EC50.
The next data set has as its system Syrian golden hamster. As to conditions: in vivo, po, 72 h.
Data set [7] in a line: Selectivity index, ratio of CC50 for african green monkey Vero cells to EC50 for Junin virus Candid-1. As to conditions: read-out: Ratio CC50/EC50. Type of data set: toxicity, cell-based.
Data set [8] can be described thus: Selectivity index, ratio of CC50 for african green monkey Vero cells to EC50 for Pichinde virus An 4763. Type of data set: toxicity, cell-based. As to conditions: read-out: Ratio CC50/EC50.
Data set [9] can be described thus: Selectivity index, ratio of CC50 for african green monkey Vero 76 cells to EC50 for Punta Toro virus Adames. Type of data set: toxicity, cell-based. The note with it: read-out: Ratio CC50/EC50.
Data set [10] can be described thus: Selectivity index, ratio of CC50 for african green monkey Vero cells to EC50 for Tacaribe virus TRVL11573. Type of data set: toxicity, cell-based. As to conditions: read-out: Ratio CC50/EC50.
Data set [11] has as its system Mus musculus. Put plainly: % Compound cleared in virus-infected po dosed mouse after 6 hrs. Type of data set: ADME, organism-based. The note with it: in vivo.
The nature of data set [12]: Selectivity index, ratio of CC50 for african green monkey Vero 76 cells to EC50 for Rift Valley fever virus MP-12. Type of data set: toxicity, cell-based. The note with it: read-out: Ratio CC50/EC50.

What is called LD50 is the dose at which mortality reaches 50%. As a reminder, the CC50 is the concentration at which the toxic effect on the cells reaches its halfway point. In the case of `NC(=O)c1nc(F)c[nH]c1=O` [FAVIPIRAVIR], the LD50 in the data set listed under Mus musculus [1] is recorded as 707 mg/kg/day; with Syrian golden hamster, 1500 mg/kg/day. In addition, the CC50 was 1110 µM in data set [2] and greater than 6260 µM in data set [3]. Moreover, the remaining at 6 h in [4] is 10%. The selectivity ratio in data set [5] is greater than 55; in data set [6], greater than 199; in data set [7], 239; in data set [8] it was 186; in [9], greater than 33; in [10], 227. In addition, the selectivity ratio in data set [12] is greater than 196. Besides, in the data set with Mus musculus [11], the “%Cleared” value is greater than 90%.
